Measured values as given in publication PMC12254776 (Acta Pharmaceutica Sinica. B, 2025).

Assays:
RM-1 prostate tumor [1] = assay: In vivo antitumor efficacy, RM-1 prostate tumor-bearing C57BL/6 mice; set-up: species or system mouse; settings: 4 mg/kg CTX equivalent and/or 7.5 mg/kg GSP equivalent, i.v., every three days, three injections
RM-1 cells [2] = assay: MTT cytotoxicity assay against RM-1 cells; format: cell-based, mouse; settings: for effect of GSP on the sensitivity of cells to the drug: GSP at an ineffective concentration of 0.5 μmol/L
Method in brief: (§1)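 Cells were seeded at 2 × 10³ per well and grown for 12 h at 37 ℃, 5% CO₂. RM-1, 4T1 and L02 were kept in RPMI 1640 with 10% FBS; 3T3 in DMEM/F-12 with 10% FBS. […] MTT (5 mg/mL stock) was added for 4 h, formazan was dissolved in DMSO, and absorbance was read at 492 nm.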

L02 cells = assay: MTT cytotoxicity assay against L02 cells; format: cell-based, human
Method in brief: as §1

testosterone = assay: Serum testosterone; format: in vivo, mouse; settings: 4 mg/kg CTX equivalent and/or 7.5 mg/kg GSP equivalent, three injections
3T3 cells = assay: MTT cytotoxicity assay against 3T3 cells; format: cell-based, mouse
Method in brief: as §1

RM-1 prostate tumor [3] = assay: GSP-rendered ultra-low-dose chemotherapeutic window in vivo; set-up: species or system mouse; settings: five injections
Method in brief: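 Male C57BL/6 mice were given 5 × 10⁶ RM-1 cells in 100 μL PBS subcutaneously in the right rear flank. […] Dosing was i.v. every other day, five injections. Tumor volume and body weight were recorded daily. Blood was taken one day after the last dose; organs were taken for H&E.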

RM-1 cells [4] = assay: Mitochondrial membrane potential assay; format: cell-based, mouse; settings: green = low potential
Method in brief: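 Cells were stained with JC-1 working solution at 37 ℃ for 20 min, washed twice in cold JC-1 buffer and imaged by confocal microscopy (red aggregates, green monomers). Depolarization was quantified in ImageJ. For flow cytometry, cells seeded at 5 × 10⁴/well were trypsinised before staining. Untreated cells were the control.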

RM-1 cells [5] = assay: Live/dead cell co-staining; format: cell-based, mouse; settings: 100 nmol/L CTX equivalent and/or 300 nmol/L GSP equivalent, 24 h
Method in brief: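 RM-1 cells were seeded on coverslips at 5 × 10⁴ cells/well and grown for 12 h. […] Cells were stained with Calcein-AM (live) and PI (dead) for 30 min and imaged by confocal microscopy. Untreated cells were the control.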

Bcl-2 = assay: Western blotting of Bcl-2 in RM-1 cells; format: cell-based, mouse; settings: 10 nmol/L CTX equivalent and/or 30 nmol/L GSP equivalent, 40 h
4T1 cells = assay: MTT cytotoxicity assay against 4T1 cells; format: cell-based, mouse; settings: 48 h
Method in brief: as §1

[6] = 14.9 mg/kg GSP equivalent, i.v.

CO[C@H]1C(=O)[C@]2(C)[C@@H](OC)C[C@H]3OC[C@@]3(OC(C)=O)[C@H]2[C@H](OC(=O)c2ccccc2)[C@]2(O)C[C@H](OC(=O)[C@H](O)[C@@H](NC(=O)OC(C)(C)C)c3ccccc3)C(C)=C1C2(C)C [CTX, Cabazitaxel]
antitumor activity (tumor growth) (RM-1 prostate tumor [1]): moderate antitumor activity | reduction in IC50 values in the presence of GSP (RM-1 cells [2]; 0.5 μmol/L GSP): ≥ 100 fold | effect of GSP on the sensitivity of cells to the drug (RM-1 cells [2]): dramatically augmented | effect of GSP on the cytotoxicity of the drug (L02 cells; 500 nmol/L GSP): little effect | serum testosterone (testosterone): no change in serum testosterone | effect of GSP on the cytotoxicity of the drug (3T3 cells; 500 nmol/L GSP): little effect | body weight (RM-1 prostate tumor [3]; CTX dose gradient 1–8 mg/kg): dramatic weight loss | hepatorenal function indicators and whole blood indexes (RM-1 prostate tumor [3]; CTX dose gradient 1–8 mg/kg): abnormalities in hepatorenal function indicators and pancytopenia | toxicity (weight loss, death) (RM-1 prostate tumor [3]; high doses 4, 6 and 8 mg/kg CTX equivalent, i.v.): serious toxic side effects | anti-tumor effects (RM-1 prostate tumor [3]; low doses 1 and 2 mg/kg CTX equivalent, i.v.): negligible anti-tumor effects | mitochondrial membrane potential change (JC-1 fluorescence, in words) (RM-1 cells [4]): green fluorescence signals were significantly enhanced | cell death in live/dead staining (RM-1 cells [5]): only a small portion of cells

N.N.[Cl][Pt][Cl] [DDP, cisplatin]
effect of GSP on the sensitivity of cells to the drug (RM-1 cells [2]): dramatically augmented

COc1cccc2c1C(=O)c1c(O)c3c(c(O)c1C2=O)C[C@@](O)(C(=O)CO)C[C@@H]3O[C@H]1C[C@H](N)[C@H](O)[C@H](C)O1 [DOX, doxorubicin]
effect of GSP on the sensitivity of cells to the drug (RM-1 cells [2]): dramatically augmented

CC(=O)O[C@@]12CO[C@@H]1C[C@H](O)[C@@]1(C)C(=O)[C@H](O)C3=C(C)[C@@H](OC(=O)[C@H](O)[C@@H](NC(=O)OC(C)(C)C)c4ccccc4)C[C@@](O)([C@@H](OC(=O)c4ccccc4)[C@H]21)C3(C)C [DTX, docetaxel]
effect of GSP on the sensitivity of cells to the drug (RM-1 cells [2]): dramatically augmented

Nc1ccn([C@@H]2O[C@H](CO)[C@@H](O)C2(F)F)c(=O)n1 [GEM, gemcitabine]
effect of GSP on the sensitivity of cells to the drug (RM-1 cells [2]): dramatically augmented

Cc1cc2c(C(C)C)c(O)c(O)c(C=O)c2c(O)c1-c1c(C)cc2c(C(C)C)c(O)c(O)c(C=O)c2c1O [GSP, Gossypol]
expression of Bcl-2 protein (Bcl-2): significantly down-regulated the expression of Bcl-2 | antitumor activity (tumor growth) (RM-1 prostate tumor [1]): moderate antitumor activity | cytotoxicity (in words) (RM-1 cells [2]; MTT, 48 h): almost no cytotoxicity | cytotoxicity (in words) (L02 cells; MTT, 48 h): almost no cytotoxicity | cytotoxicity (in words) (3T3 cells; MTT, 48 h): almost no cytotoxicity | antitumor effects (RM-1 prostate tumor [3]; [6]): moderate antitumor effects | body weight of tumor-bearing mice (RM-1 prostate tumor [3]; [6]): decreased significantly | liver tissue sections (H&E) (RM-1 prostate tumor [3]; [6]): some degree of liver injury | mitochondrial membrane potential change (JC-1 fluorescence, in words) (RM-1 cells [4]): negligible impact | cytotoxicity (in words) (4T1 cells): almost no cytotoxicity | cell death in live/dead staining (RM-1 cells [5]): only a small portion of cells

O=C1[O][Pt]2([NH][C@@H]3CCCC[C@H]3[NH]2)[O]C1=O [OXP, oxaliplatin]
effect of GSP on the sensitivity of cells to the drug (RM-1 cells [2]): dramatically augmented
